Published values of several laboratories.
Lines come from different studies, so protocols differ.

| Structure (SMILES) | tested on | test | system | conditions | endpoint | result |
| --- | --- | --- | --- | --- | --- | --- |
| CCN1CCc2c(sc3[nH]c(=O)n(O)c(=O)c23)C1 | Human betaherpesvirus 5 | viral replication, inhibitor | – | 10 µM, 7 days | inhibition | -4.8% |
| Nc1ncnc2c([C@@H]3N[C@H](CO)[C@@H](O)[C@H]3O)c[nH]c12 | human respiratory syncytial virus | viral replication, inhibitor | MA104 | 88.8 µM | inhibition | 94.2% |
| O=C1c2ccccc2C(c2ccccc2)C(=O)N1O (stereo not drawn) | Human betaherpesvirus 5 | viral replication, inhibitor | – | 10 µM, 7 days | inhibition | 23% |
| CN1CC[C@]23c4c5ccc(O)c4O[C@H]2[C@@H](O)C=C[C@H]3[C@H]1C5 | – | thermal pain | rat | intraperitoneal | ED50 | 7.63 mg/kg |
| CCCCCCC#Cc1cncc(-c2nnc(SCc3ccc(Cl)cc3)n2C)c1 | Mycobacterium tuberculosis | microbial growth | – | – | IC50 | 850 nM |
| O=c1[nH]c2cc(-c3ccc(Cl)cc3)sc2c(=O)n1O | Human betaherpesvirus 5 | viral replication, inhibitor | – | 10 µM, 7 days | inhibition | 70% |
| CCN1CC2(CCN(CCc3cc(F)ccc3F)CC2)O[C@H](C)C1=O | – | thermal pain | rat | intraperitoneal | ED50 | 1.85 mg/kg |
| O=c1[nH]c2cc(-c3ccc(Cl)cc3)ccc2c(=O)n1O | Human betaherpesvirus 5 | viral replication, inhibitor | – | 10 µM, 7 days | inhibition | 102% |
| NNC(=O)c1ccncc1 | Mycobacterium tuberculosis | microbial growth | ERDMAN | – | IC50 | 180 nM |
| O=C(NCc1ccc(F)cc1)c1nc(Cl)c2cccnc2c1O | Human betaherpesvirus 5 | viral replication, inhibitor | HFF | – | EC50 | 8300 nM |
| CCOC(=O)C1=C(N)N(c2ccc(C(=O)OCC)cc2)C(O)=C(C#N)C12C(=O)Nc1ccccc12 (stereo not drawn) | HepG2 | cell growth or viability, MTT | – | 3.125 µM, 24 h | viability | 74.5% |
| CCCCCCC#Cc1cncc(-c2nnc(SCc3ccc([N+](=O)[O-])o3)n2C2CC2)c1 | Mycobacterium tuberculosis | microbial growth | ERDMAN | – | IC90 | 130 nM |
